TPT1 inh = Candida albicans TPT1 enzyme inhibitors, primary screen, biochemical, fluorescence polarization; tRNA 2'-phosphotransferase TPT1 (Candida albicans SC5314); recombinant caTPT1, FP RNA substrate dephosphorylation; inhibition, % at 5 µM; actives 0.81% (n = 300,000); AID 1962, 2009;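 active means inhibition above the mean of all tested compounds plus 3 SD, set per screening campaign, cut at about 24% in these data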;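 further: plate controls were DMSO alone for no effect and ferristatin control at 100 nM for full effect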
IDE cell activ = human IDE activators in live cells, primary screen, fluorescence polarization, HEK cells, FAbeta-B substrate | FAbeta-B cleavage; 0% vehicle, 100% cell-free pure enzyme wells | activation, % at 5.96 µM | actives 0.073% (n = 340,000) | AID 493087, 2011;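 active means activation above the mean of all tested compounds plus 3 SD, set per screening campaign, cut at about 17% in these data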
IDE cell inh = human IDE inhibitors in live cells, primary screen, fluorescence polarization, HEK cells, FAbetaB substrate. inhibition, % at 5.59 µM. actives 0.41% (n = 320,000). FAbetaB cleavage;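 active means percent inhibition above the average of all tested compounds plus 3 SD, set per screening campaign, cut at about 16% in these data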;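 further: IDE supplied by intact live HEK cells; FP after avidin binding of uncleaved biotin substrate so inhibition keeps polarization high; 0% = DMSO wells and 100% = 60 µM reference IDE inhibitor Ii1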
Rpn11 inh = Rpn11 (PSMD14) deubiquitinase inhibitors, primary screen, biochemical, fluorescence polarization, uHTS; 26S proteasome non-ATPase regulatory subunit 14 (Homo sapiens), O00487; human 26S proteasome, Ub4-pepOG fluorescence polarization; 20S core pre-blocked with epoxomicin; inhibition, % at 20 µM; actives 0.59% (n = 360,000); AID 588493, 2011;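 active means inhibition at 20 µM, scaled to each plate's controls, above about 33%, limit read from the data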
Target sequence (O00487 whole entry, looked up): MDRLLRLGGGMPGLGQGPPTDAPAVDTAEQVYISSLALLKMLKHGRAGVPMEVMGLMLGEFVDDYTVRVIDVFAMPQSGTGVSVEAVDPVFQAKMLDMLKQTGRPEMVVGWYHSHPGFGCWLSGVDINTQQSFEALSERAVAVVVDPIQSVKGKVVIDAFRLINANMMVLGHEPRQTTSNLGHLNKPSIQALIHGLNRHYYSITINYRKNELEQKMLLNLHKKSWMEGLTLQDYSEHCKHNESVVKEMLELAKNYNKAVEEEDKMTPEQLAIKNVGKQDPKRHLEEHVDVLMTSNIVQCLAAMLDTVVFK
CSN deneddyl inh = inhibitors of CSN-mediated cullin deneddylation, primary screen, biochemical, fluorescence polarization, uHTS | actives 0.38% (n = 360,000) | AID 651999, 2013 | Purified CSN, SCF-Nedd8-OG deneddylation | inhibition, % at 12.5 µM;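 active means pattern-corrected inhibition above about 35%, with an unprinted fluorescence ratio check between 0.5 and 1.5, limit read from the data, passing the limit was not always enough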;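 further: 0% = enzyme with substrate and 100% = substrate without enzyme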
Target sequence (Q92905 whole entry, looked up, one chain of several): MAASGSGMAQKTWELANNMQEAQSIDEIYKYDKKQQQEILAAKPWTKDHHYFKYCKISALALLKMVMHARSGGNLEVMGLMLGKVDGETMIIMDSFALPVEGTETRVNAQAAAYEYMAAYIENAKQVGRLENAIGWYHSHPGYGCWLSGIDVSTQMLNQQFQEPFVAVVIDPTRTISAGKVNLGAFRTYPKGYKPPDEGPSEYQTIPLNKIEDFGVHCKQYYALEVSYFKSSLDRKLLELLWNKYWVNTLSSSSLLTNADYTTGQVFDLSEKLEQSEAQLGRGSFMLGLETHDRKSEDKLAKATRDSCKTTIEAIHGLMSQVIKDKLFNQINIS
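Material: human Csn5 produced in HEK293T cells; Input: enzyme 0.24 nM; Reagent: SCFSkp2-Nedd8OG substrate at 10 nM final; Dosing: 12.5 µM compound; Incubation: 90 min reaction at room temperature; Detection: fluorescence polarization of the substrate; Evaluation: % inhibition of substrate cleavage by Csn5; Control set: substrate-only high control, full reaction low control.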
HNF4A DNA FP = change in binding of human HNF4A to DNA, primary screen, biochemical, fluorescence polarization, FITC-DNA | Hepatocyte nuclear factor 4-alpha (Homo sapiens), P41235 | 1 h | activity change, % at 10 µM | actives 0.3% (n = 360,000); in the data active means activity change above about 30%, passing the limit was not always enough
IDE inh confirm = human IDE inhibitors in live cells, confirmation, fluorescence polarization, HEK cells, FAbetaB substrate | shares compounds with IDE cell inh | FAbetaB cleavage | inhibition, % at 5.59 µM | actives 51% (n = 1,200) | AID 435028, 2010;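 active means mean inhibition across triplicate wells above the cutoff set by the earlier primary insulin-degrading enzyme screen, cut at about 16% in these data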;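 further: 0% = DMSO wells and 100% = 60 µM reference IDE inhibitor Ii1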
HEK cytotox = cytotoxicity in HEK cells, cytotoxicity control for IDE inhibitor project, cell-based, luminescence | shares compounds with IDE cell inh | HEK293 cytotoxicity, ATP luminescence | inhibition, % at 5.59 µM | actives 28% (n = 1,200) | AID 449730, 2010; in the data active means inhibition above about 22%;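 further: 0% = vehicle wells and 100% = reference cytotoxic drug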
IDE FP artifact = fluorescent or optically active artefacts, dose response, artefact control for IDE inhibitor project, biochemical, fluorescence polarization | shares compounds with IDE cell inh | AID 588718, 2011 | FP counterscreen for fluorescent artifacts, IDE probe project | IC50, µM | 30 tested, under 10 active; call rule not given here
The depositor's hits bear a star; · = no result shown. An excerpt weighted towards active compounds, which were near 1.7% of everything screened.

SMILES	TPT1 inh	IDE cell activ	IDE cell inh	Rpn11 inh	CSN deneddyl inh	HNF4A DNA FP	IDE inh confirm	HEK cytotox	others
Cn1c(SCc2nc3ccccc3[nH]2)nnc1-c1cccc(Cl)c1	·	·	·	·	·	·	·	·	IDE FP artifact=>54.7
COC(=O)Cn1c(=NC(=O)c2cc(OC)cc(OC)c2)sc2cc(OC)ccc21	0.7	-11.4	16.1*	-3.4	-7.2	-1.8	5.9	12.9
Cc1cc(C)c2c(=O)n(CC(=O)Nc3cccc(F)c3)sc2n1	-2.9	-56.0	21.4*	-5.0	1.6	-0.2	7.7	113.4*
CC(=O)N(C1=C(Cl)C(=O)c2ccccc2C1=O)C1CCCCC1	1.7	-68.3	49.8*	2.1	2.3	1.9	63.6*	123.8*
CN1C(=CC=C2C=C(I)C(=O)C(I)=C2)C(C)(C)c2ccccc21	·	-27.3	·	·	26.3	208.9	·	·
CCOc1ccc(NC(=O)Cn2sc3nc(C)cc(C)c3c2=O)cc1	8.1	-52.5	39.9*	2.1	1.6	3.2	11.4	79.2*
Cc1nn(Cc2cccc(F)c2)c(C)c1NC(=O)c1ccc(COc2ccccc2Cl)cc1	1.5	-35.3	25.2*	-0.8	-1.8	4.0	13.3	55.4*
Cc1cccn2c(=O)c3cc(C(=O)NCCN4CCOCC4)n(C)c3nc12	-1.0	1.0	2.1	-0.9	4.6	0.9	·	·
COc1cccc(-c2nnc(SCc3nc4ccccc4[nH]3)n2Cc2ccco2)c1	·	·	·	·	·	·	·	·	IDE FP artifact=>54.7
O=C(NNC(=O)c1cccc2ccccc12)c1ccc(-c2ccccc2)cc1	-2.9	-7.7	17.8*	-0.1	-0.6	1.3	3.1	46.8*
Cc1csc2c(N3CCN(C(=O)NC(C)(C)C)CC3)ncnc12	-0.5	0.5	1.3	-4.0	3.2	-2.2	·	·
COc1ncnc2c1ncn2CCCNCc1ccccc1	·	·	·	4.6	0.1	-2.0	·	·
CC(C)(C)C(=O)/C=c1\s/c(=C\c2ccc(-c3ccc([N+](=O)[O-])cc3)o2)c(=O)n1CC(=O)NC(N)=O	104.4*	-20.1	22.3*	·	-103.6	96.1	77.7*	26.4*
Cc1ccc(C(=O)N/C(N)=N/c2nc3ccccc3o2)cc1	-0.6	4.2	-4.2	-2.8	1.0	0.7	·	·
Cc1c(/C=N/Nc2ccc([N+](=O)[O-])cn2)c2ccccc2n1Cc1ccccc1	7.8	6.2	9.9	29.1	3.6	6.1	·	·
Cc1cc2nc(N3CCN(C(=O)c4ccco4)CC3)sc2cc1C	1.1	-12.0	22.1*	4.9	-2.3	-4.4	5.2	26.0*
OCCCc1nc2n(n1)C(c1ccccc1)C=C(c1ccc(F)cc1)N2 (stereo not given)	12.3	4.4	2.9	-14.8	-10.4	-3.5	·	·
Cc1cccc2[nH]c3c(N4CCN(C(=O)c5ccco5)CC4)ncnc3c12	-1.7	-20.0	30.3*	1.2	-0.1	-1.0	12.0	9.1
COc1cc(OC)c(C(=O)NC23CC4CC(CC(C4)C2)C3)cc1OC	3.3	4.1	0.1	2.9	-1.0	-0.5	·	·
O=c1nc2s/c(=C\c3ccco3)c(=O)n2nc1Cc1ccc(F)cc1	3.2	8.6	-3.3	-5.4	0.5	-0.9	·	·
O=C1c2c(-c3ccc(Br)cc3)noc2CCN1Cc1cn(Cc2cccnc2)nn1	·	·	·	·	-1.1	1.0	·	·
C=CCn1c(O)c(N=NC(=S)Nc2ccc(OC)cc2)c2ccccc21	0.4	4.2	16.8*	10.0	-0.9	2.0	-1.1	56.6*
CC(=O)N/N=C/c1cc(C(C)(C)C)cc(/C=N/NC(C)=O)c1O	-60.5	·	47.8*	-62.4	-26.3	-42.7	29.4*	16.7
O=C(Nn1c(O)c(C=C2N=c3ccccc3=N2)sc1=S)c1ccccc1Cl	3.5	-5.3	17.1*	20.4	-1.9	-1.3	9.5	8.0
COc1ccccc1CN1C[C@@H]2C[C@@H](c3ccc4nsnc4c3)N3CCC[C@@]23C1=O	0.2	-3.8	19.4*	9.9	-2.6	5.0	6.9	15.3
SMILES	TPT1 inh	IDE cell activ	IDE cell inh	Rpn11 inh	CSN deneddyl inh	HNF4A DNA FP	IDE inh confirm	HEK cytotox	others
N#C/C(=C(/O)CSc1ccccn1)c1nc2ccccc2s1	5.8	-1.0	30.4*	9.1	10.3	-3.8	4.5	6.2
COCc1cc([C@@H]2C[C@H]3CN(c4ccccc4)C(=O)[C@]34CCCN24)ccc1OC	1.3	6.1	2.5	18.9	4.1	5.5	·	·
Cc1ccc(S(=O)(=O)N2[C@H](CC(=O)c3ccc(F)cc3)OC[C@@H]2C(C)C)cc1	·	·	·	·	-1.7	2.6	·	·
Cc1ccc(N2CCN(C3=NC(=O)/C(=C\c4cn[nH]c4-c4ccccc4)S3)CC2)cc1	0.7	-15.9	30.7*	4.1	1.3	0.4	1.6	26.5*
O=c1c2ccccc2sn1-c1ccc(S(=O)(=O)N2CCCC2)cc1	-0.4	-49.8	38.0*	1.0	0.5	-0.3	12.5	21.8
CC(C)[C@H](NC(=O)c1ccc(C(C)(C)C)cc1)C(=O)N1CCN(Cc2ccc3c(c2)OCO3)CC1	·	1.0	18.8*	-2.8	0.9	1.8	3.6	52.9*
O=C(CC1Sc2ccccc2NC1=O)Nc1cccc(-c2nnc3n2CCCCC3)c1 (stereo not given)	0.7	-14.5	16.5*	-28.6	0.1	1.7	8.8	6.2
COc1ccc(Nc2ccc(S(=O)(=O)N3CCCCC3)cc2[N+](=O)[O-])cc1Cl	-1.4	6.9	2.3	2.6	0.2	0.2	·	·
COC(=O)[C@@]1(Sc2ccc(C)cc2)CC(=O)N(c2ccccc2)[C@@H]1c1ccccc1	·	·	·	·	-2.0	-3.8	·	·
O=C(COc1ccc2c3c(c(=O)oc2c1)CCC3)N1CCN(c2ccccc2)CC1	-2.0	-12.8	18.4*	-5.4	0.0	-2.8	5.2	7.3
CCOc1ccccc1-c1ccc2nccn2c1	·	·	·	17.5	-1.2	3.2	·	·

Screening data (PubChem BioAssay)
